Screening data from PubChem BioAssay.
The list is not random: actives were taken first. Their share in the collection is about 0.77%.
PERK inhibitor: block of dimerizer-induced PERK translation repression, primary screen, PERK inhibitor project, CHO PERK-DD cells, SEAP luminescence, HTS; CHO PERK-DD fusion, SEAP luminescence translation reporter; inhibition, % at 5.6 µM; 220,000 compounds, 0.17% hits;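 active means inhibition above the mean inhibition of all tested compounds plus 3 SD, set separately per screening campaign, cut at about 2.9% in these data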;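 further: PERK kinase domain activated by AP20187 dimerizer at 100 nM; 0% = DMSO with dimerizer and 100% = rapamycin at 8.4 µM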
ABCG2 block: ABCG2 efflux pump inhibitors, primary screen, multiplex with ABCB1, IgMXP3 cells, flow cytometry; inhibition, % at 6.6 µM; JC-1 efflux; 190,000 compounds, 0.1% hits; Broad substrate specificity ATP-binding cassette transporter ABCG2 (Homo sapiens), Q9UNQ0;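 active means inhibition above 80%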;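 further: 0% = DMSO and 100% = nicardipine control wells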
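Incubation: cells with compound and JC-1, 10 min at 25 °C, rotating, no wash / Test system: IgMXP3 (ABCG2) plus far-red-tagged CCRF-Adr (ABCB1) cells / Compound dosing: one concentration, 6.6 µM final / Also added: JC-1 fluorescent substrate / Evaluation: efflux inhibition in percent versus controls / Detection: flow cytometry, 530 nm JC-1 signal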
ABCB1 block: ABCB1 efflux pump inhibitors, primary screen, cell-based, multiplex, flow cytometry, ABCG2 counter-screen; ATP-dependent translocase ABCB1 (Homo sapiens), P08183; CCRF-Adr cells, JC-1 efflux; inhibition, % at 6.6 µM; 190,000 compounds, 0.067% hits; in the data active means inhibition above about 40%;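 further: 0% = vehicle and 100% = reference inhibitor; higher value means more JC-1 retained so stronger ABCB1 efflux block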
HMGR II inh: inhibitors of E. faecalis class II HMGR, primary screen, biochemical, Enterococcus faecalis; purified E. faecalis HMGR, NADPH absorbance 340 nm kinetic; 190,000 compounds, 0.41% hits; inhibition, % at 10 µM; HMG-CoA reductase (Enterococcus faecalis, mvaE);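 active means inhibition above a set limit, the median over all tested compounds plus 3 SD, cut at about 9.5% in these data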;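 further: enzyme runs in reverse so mevalonate oxidation gives rising NADPH absorbance; 0% = complete reaction with DMSO and 100% = background rate lacking mevalonate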
Furin inhibitor: human furin inhibitors, primary screen, biochemical, fluorescence intensity. P09958. purified furin, fluorogenic substrate cleavage. inhibition, % at 20 µM or 30 µM. 220,000 compounds, 0.061% hits. AID 463115, 2010; in the data active means inhibition above about 25%
Rad51 HR inh: human RAD51 strand exchange inhibitors, primary screen, biochemical, fluorescence; AID 1385, 2008; hRad51 DNA strand exchange, fluorescence dequenching; 200,000 compounds, 0.085% hits; DNA repair protein RAD51 homolog 1 (Homo sapiens), Q06609; inhibition, % at 10 µM;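 active means inhibition above 40% at the single screening dose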;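 further: 0% = DMSO control wells and 100% = blanks with heterologous ssDNA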
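material = hRad51 filaments on single-stranded DNA | reagent = Donor/quencher-labelled 47-bp dsDNA substrate | compound = 10 µM final, single point | schedule = strand-exchange reaction 15 min at room temperature | measured by = fluorescein emission 520 nm, excitation 485 nm | read-out basis = % inhibition versus plate control and blank means | benchmarks = plate controls and plate blanks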
Starred values were filed as active, the others as inactive; . = no result given.

SMILES	PERK inhibitor	ABCG2 block	ABCB1 block	HMGR II inh	Furin inhibitor	Rad51 HR inh
Cc1cc(NC(=O)/C=C\C(=O)O)c([N+](=O)[O-])cc1C	1.9	.	.	.	-23.4	-5.3
C#CCSc1nnc(-c2ccc(OC)cc2)o1	0.3	2.0	0.4	-1.2	-14.1	-5.6
COCc1cc(C)nc(SCC[N+](C)(C)CC(=O)Nc2cccc(C(F)(F)F)c2)c1C#N	0.0	4.0	1.0	1.1	-34.6	0.6
Clc1ccc2nc(CN3CCCc4ccccc43)cn2c1	0.0	5.5	1.5	-0.5	-17.1	-3.6
O=C(c1ccccc1Sc1ccc([N+](=O)[O-])cc1Cl)N1CCOCC1	0.2	5.6	1.8	-6.1	-7.9	44.9*
CCC1(C)Nc2ccccc2C(=O)N1O (stereo not given)	0.7	2.5	1.1	-2.4	-16.2	40.7*
Cn1c(CCCOc2ccc(Cl)cc2Cl)nnc1SCC(=O)Nc1ccc(F)c(Cl)c1	0.1	0.2	0.2	0.0	-4.2	9.1
CCOc1cc(NC(=O)c2ccccn2)c(OCC)cc1NC(=O)c1ccc(C)cc1	0.2	-7.4	-2.6	13.3*	0.3	-29.4
COc1ccc(CCn2c(=O)[nH]c3cc(C(=O)NCCc4ccccc4)ccc3c2=O)cc1OC	3.0*	3.3	0.7	8.7	-18.7	1.1
CCOC(=O)c1sc(N/N=C/c2ccccc2)nc1C	0.1	-0.5	-9.0	9.9*	-9.2	-9.6
O=C(CCCN1C(=O)/C(=C/c2cccs2)SC1=S)NNC(=O)c1cccnc1	0.2	.	.	.	-26.7	41.7*
CC1=NN(c2ccc(C)cc2C)C(=O)C1C(c1ccccc1)C1C(=O)N(c2ccc(C)cc2C)N=C1C (stereo not given)	0.7	-0.3	-0.1	9.6*	-11.4	3.9
CC(=O)Nc1ccc(NC(=O)/C=C/c2cccc(C(F)(F)F)c2)cc1	1.0	4.8	-4.2	-3.4	-10.8	-0.9
NS(=O)(=O)c1ccc(-c2ccc(/C=N/Nc3ccc(C(=O)O)cc3)o2)cc1	3.0*	.	.	.	-6.9	-36.8
CCc1ccc2nc3n[nH]c(N)c3cc2c1	2.0	2.2	0.2	-4.5	-8.0	3.2
Cc1ccc(C(=O)N2CCSC2=S)cc1	1.3	0.2	0.5	1.1	-30.8	2.1
c1ccc2c(-c3cn4ccccc4n3)c[nH]c2c1	0.3	1.7	0.5	-2.0	-29.4	-26.6
CCCCOc1ccc(-c2ncc(Cl)cn2)cc1	0.9	3.0	0.5	-5.5	27.5*	2.1
O=C(O)Cn1cnc2scc(-c3cccs3)c2c1=O	1.0	.	.	.	-21.5	.
COc1ccccc1CNC(=O)C1CC(c2ccccc2[N+](=O)[O-])=NO1 (stereo not given)	-0.8	4.5	0.8	2.0	-13.7	5.4
CCc1nnc(NS(=O)(=O)c2ccc(N3C(=O)c4ccc(C(=O)O)cc4C3=O)cc2)s1	0.5	20.3	0.5	-6.4	-23.3	22.6
O=C(CCCN1C(=O)/C(=C\c2cccs2)SC1=S)NNC(=O)c1ccncc1	0.8	1.0	0.5	1.5	-25.2	1.5
CC(=O)N1N=C(c2ccc(C)o2)CC1c1cccc(F)c1 (stereo not given)	0.4	0.2	0.0	2.3	-10.5	-0.1
Cc1ccccc1OCCC(=O)OCC(=O)Nc1cc(S(=O)(=O)N2CCOCC2)ccc1Cl	0.5	2.5	0.2	13.4*	-29.8	1.8
O=Cc1ccc(-c2ccc(Cl)cc2Cl)[nH]1	4.2*	-0.1	-0.1	-13.7	-11.1	.
COc1ccc(CNC(=O)CN(c2ccccc2)S(=O)(=O)c2ccccc2[N+](=O)[O-])cc1	-0.1	1.7	0.1	0.2	-26.1	-2.3
CC(=O)c1ccccc1NC(=O)Cn1c(=O)cnc2ccccc21	-0.1	0.0	1.0	-6.5	-9.5	-2.6
COCCCNC(CC(=O)Nc1ccccc1C(=O)OC)C(=O)O (stereo not given)	2.6	.	.	.	28.1*	.
